Measured values published in ChEMBL document CHEMBL4422636, “Investigation of the structural requirements for N-methyl-D-aspartate receptor positive and negative allosteric modulators based on 2-naphthoic acid” (Eur J Med Chem, 2019).
Active and inactive are the calls of the source. The calls are words filed in the database; no cut-off is given here.

Key:
[1] = target: Glutamate receptor ionotropic, NMDA 2D (Rattus norvegicus) (UniProt Q62645); assay: Positive allosteric modulation of rat GluN2D expressed in Xenopus laevis oocytes assessed as potentiation of L-glutamate/glycine-induced current response at holding potential -60 mV by two-electrode voltage clamp method relative to L-glutamate/glycine; type: cell-based; set-up: concentration or dose not given beside the values
Method in brief: (§1)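 Oocytes injected with GluN1a plus GluN2A, 2B, 2C or 2D RNA (1:1–3 molar, 15–30 ng total) and kept in ND-96 at 17°C for 1–5 days. TEVC at −60 mV in HEPES-buffered NaCl/KCl/BaCl2 saline, pH 7.4. […] Curves were fitted to give EC50/IC50 and maximal potentiation or inhibition, mean ± s.e.m.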

[2] = target: Glutamate receptor ionotropic, NMDA 2B (Rattus norvegicus) (UniProt Q00960); assay: Agonist activity at rat GluN2B expressed in Xenopus laevis oocytes assessed as effect on current response at holding potential -60 mV by two-electrode voltage clamp method relative to L-glutamate/glycine; type: cell-based
Method in brief: (§2)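 GluN1a with one GluN2 subunit; RNAs mixed 1:1–3 molar, 15–30 ng total injected into Xenopus oocytes, which were held in ND-96 at 17°C for 1–5 days. TEVC at −60 mV in 116 mM NaCl, 2 mM KCl, 0.3 mM BaCl2, 5 mM HEPES, pH 7.4. […] Reported as % of agonist-alone response, mean ± s.e.m., n≥4.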

[3] = target: T1, Glutamate NMDA receptor; Grin1/Grin2b (Rattus norvegicus, UniProt P35439+Q00960); assay: Positive allosteric modulation of rat GluN1/GluN2B expressed in Xenopus laevis oocytes assessed as potentiation of L-glutamate/glycine-induced current response at holding potential -60 mV by two-electrode voltage clamp method; type: cell-based; method in brief: as §1
[4] = target: Glutamate receptor ionotropic, NMDA 2C (Rattus norvegicus) (UniProt Q00961); assay: Allosteric modulation of rat GluN2C expressed in Xenopus laevis oocytes assessed as L-glutamate/glycine-induced current response at 100 uM at holding potential -60 mV by two-electrode voltage clamp method relative to L-glutamate/glycine; type: cell-based; method in brief: as §2
[5] = target: T2, Ionotropic glutamate receptor NMDA 1/2D (Rattus norvegicus, UniProt P35439+Q62645); assay: Positive allosteric modulation of rat GluN1/GluN2D expressed in Xenopus laevis oocytes assessed as potentiation of L-glutamate/glycine-induced current response at holding potential -60 mV by two-electrode voltage clamp method; type: cell-based; method in brief: as §1
[6] = Solubility of the compound at 100 uM; type: physicochemical
Method in brief: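 Compounds were inspected for visible precipitation at the concentrations used in the oocyte assays.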

[7] = target: Glutamate receptor ionotropic, NMDA 2B (Rattus norvegicus) (UniProt Q00960); assay: Allosteric modulation of rat GluN2B expressed in Xenopus laevis oocytes assessed as L-glutamate/glycine-induced current response at 100 uM at holding potential -60 mV by two-electrode voltage clamp method relative to L-glutamate/glycine; type: cell-based; method in brief: as §2
[8] = target: Glutamate receptor ionotropic, NMDA 2A (Rattus norvegicus) (UniProt Q00959); assay: Positive allosteric modulation of rat GluN2A expressed in Xenopus laevis oocytes assessed as potentiation of L-glutamate/glycine-induced current response at holding potential -60 mV by two-electrode voltage clamp method relative to L-glutamate/glycine; type: cell-based; set-up: concentration or dose not given beside the values; method in brief: as §1
[9] = target: T3, Glutamate NMDA receptor; Grin1/Grin2c (Rattus norvegicus, UniProt P35439+Q00961); assay: Positive allosteric modulation of rat GluN1/GluN2C expressed in Xenopus laevis oocytes assessed as potentiation of L-glutamate/glycine-induced current response at holding potential -60 mV by two-electrode voltage clamp method; type: cell-based; method in brief: as §1
[10] = target: Glutamate receptor ionotropic, NMDA 2A (Rattus norvegicus) (UniProt Q00959); assay: Agonist activity at rat GluN2A expressed in Xenopus laevis oocytes assessed effect on current response at holding potential -60 mV by two-electrode voltage clamp method relative to L-glutamate/glycine; type: cell-based; method in brief: as §2
[11] = target: Glutamate receptor ionotropic, NMDA 2C (Rattus norvegicus) (UniProt Q00961); assay: Agonist activity at rat GluN2C expressed in Xenopus laevis oocytes assessed effect on current response at holding potential -60 mV by two-electrode voltage clamp method relative to L-glutamate/glycine; type: cell-based; method in brief: as §2
[12] = target: Glutamate receptor ionotropic, NMDA 2A (Rattus norvegicus) (UniProt Q00959); assay: Allosteric modulation of rat GluN2A expressed in Xenopus laevis oocytes assessed as L-glutamate/glycine-induced current response at 100 uM at holding potential -60 mV by two-electrode voltage clamp method relative to L-glutamate/glycine; type: cell-based; method in brief: as §2
[13] = target: Glutamate receptor ionotropic, NMDA 2D (Rattus norvegicus) (UniProt Q62645); assay: Agonist activity at rat GluN2D expressed in Xenopus laevis oocytes assessed as effect on current response at holding potential -60 mV by two-electrode voltage clamp method relative to L-glutamate/glycine; type: cell-based; method in brief: as §2
[14] = target: T4, Glutamate NMDA receptor; Grin1/Grin2a (Rattus norvegicus, UniProt P35439+Q00959); assay: Positive allosteric modulation of rat GluN1/GluN2A expressed in Xenopus laevis oocytes assessed as potentiation of L-glutamate/glycine-induced current response at holding potential -60 mV by two-electrode voltage clamp method; type: cell-based; method in brief: as §1
[15] = target: Glutamate receptor ionotropic, NMDA 2C (Rattus norvegicus) (UniProt Q00961); assay: Positive allosteric modulation of rat GluN2C expressed in Xenopus laevis oocytes assessed as potentiation of L-glutamate/glycine-induced current response at holding potential -60 mV by two-electrode voltage clamp method relative to L-glutamate/glycine; type: cell-based; set-up: concentration or dose not given beside the values; method in brief: as §1
[16] = target: Glutamate receptor ionotropic, NMDA 2B (Rattus norvegicus) (UniProt Q00960); assay: Positive allosteric modulation of rat GluN2B expressed in Xenopus laevis oocytes assessed as potentiation of L-glutamate/glycine-induced current response at holding potential -60 mV by two-electrode voltage clamp method relative to L-glutamate/glycine; type: cell-based; method in brief: as §1
[17] = target: Glutamate receptor ionotropic, NMDA 2D (Rattus norvegicus) (UniProt Q62645); assay: Allosteric modulation of rat GluN2D expressed in Xenopus laevis oocytes assessed as L-glutamate/glycine-induced current response at 100 uM at holding potential -60 mV by two-electrode voltage clamp method relative to L-glutamate/glycine; type: cell-based; method in brief: as §2
[18] = target: T3, Glutamate NMDA receptor; Grin1/Grin2c; assay: Negative allosteric modulation of rat GluN1/GluN2C expressed in Xenopus laevis oocytes assessed as inhibition of L-glutamate/glycine-induced current response at holding potential -60 mV by two-electrode voltage clamp method; type: cell-based; method in brief: as §1
[19] = target: Glutamate NMDA receptor; Grin1/Grin2c (Rattus norvegicus) (UniProt P35439+Q00961); assay: Negative allosteric modulation of rat GluN1/GluN2C expressed in Xenopus laevis oocytes assessed as inhibition of L-glutamate/glycine-induced current response at holding potential -60 mV by two-electrode voltage clamp method relative to untreated control; type: cell-based; set-up: concentration or dose not given beside the values; method in brief: as §1
[20] = target: T1, Glutamate NMDA receptor; Grin1/Grin2b; assay: Negative allosteric modulation of rat GluN1/GluN2B expressed in Xenopus laevis oocytes assessed as inhibition of L-glutamate/glycine-induced current response at holding potential -60 mV by two-electrode voltage clamp method; type: cell-based; method in brief: as §1
[21] = target: Glutamate NMDA receptor; Grin1/Grin2b (Rattus norvegicus) (UniProt P35439+Q00960); assay: Negative allosteric modulation of rat GluN1/GluN2B expressed in Xenopus laevis oocytes assessed as inhibition of L-glutamate/glycine-induced current response at holding potential -60 mV by two-electrode voltage clamp method relative to untreated control; type: cell-based; set-up: concentration or dose not given beside the values; method in brief: as §1
[22] = target: Ionotropic glutamate receptor NMDA 1/2D (Rattus norvegicus) (UniProt P35439+Q62645); assay: Negative allosteric modulation of rat GluN1/GluN2D expressed in Xenopus laevis oocytes assessed as inhibition of L-glutamate/glycine-induced current response at holding potential -60 mV by two-electrode voltage clamp method relative to untreated control; type: cell-based; set-up: concentration or dose not given beside the values; method in brief: as §1
[23] = target: T2, Ionotropic glutamate receptor NMDA 1/2D; assay: Negative allosteric modulation of rat GluN1/GluN2D expressed in Xenopus laevis oocytes assessed as inhibition of L-glutamate/glycine-induced current response at holding potential -60 mV by two-electrode voltage clamp method; type: cell-based; method in brief: as §1
[24] = target: T4, Glutamate NMDA receptor; Grin1/Grin2a; assay: Negative allosteric modulation of rat GluN1/GluN2A expressed in Xenopus laevis oocytes assessed as inhibition of L-glutamate/glycine-induced current response at holding potential -60 mV by two-electrode voltage clamp method; type: cell-based; method in brief: as §1
[25] = target: Glutamate NMDA receptor; Grin1/Grin2a (Rattus norvegicus) (UniProt P35439+Q00959); assay: Negative allosteric modulation of rat GluN1/GluN2A expressed in Xenopus laevis oocytes assessed as inhibition of L-glutamate/glycine-induced current response at holding potential -60 mV by two-electrode voltage clamp method relative to untreated control; type: cell-based; set-up: concentration or dose not given beside the values; method in brief: as §1

| SMILES | Activity [1] | Activity [2] | EC50 [3] | Activity [4] | EC50 [5] | solubility [6] | Activity [7] | Activity [8] | EC50 [9] | Activity [10] | Activity [11] | Activity [12] | Activity [13] | EC50 [14] | Activity [15] | Activity [16] | Activity [17] | further results |
| --- | --- | --- | --- | --- | --- | --- | --- | --- | --- | --- | --- | --- | --- | --- | --- | --- | --- | --- |
| C=C(CCC(C)C)c1ccc2cc(C(=O)O)ccc2c1 | 277% | inactive | 116 µM | 349% | 72.3 µM | Soluble | 265% | 230% | 26.1 µM | inactive | inactive | 163% | inactive | 114 µM | 137% | 417% | 310% |  |
| CC(C)CC#Cc1ccc2cc(C(=O)O)ccc2c1 |  | inactive |  | 125% |  | Soluble | 99% |  |  | inactive | inactive | 104% | inactive |  |  |  | 110% |  |
| CCCCOc1ccc2cc(C(=O)O)ccc2c1 |  | inactive |  | 63% |  | Soluble | 46% |  |  | inactive | inactive | 55% | inactive |  |  |  | 57% |  |

Continued, in another order:

| Activity [1] | Activity [2] | EC50 [3] | Activity [4] | EC50 [5] | solubility [6] | Activity [7] | Activity [8] | EC50 [9] | Activity [10] | Activity [11] | Activity [12] | Activity [13] | EC50 [14] | Activity [15] | Activity [16] | Activity [17] | SMILES | further results |
| --- | --- | --- | --- | --- | --- | --- | --- | --- | --- | --- | --- | --- | --- | --- | --- | --- | --- | --- |
| 240% | inactive | 25 µM | 337% | 30.6 µM | Soluble | 225% | 277% | 36.2 µM | inactive | inactive | 281% | inactive | 39.4 µM | 263% | 192% | 317% | CC(C)CCC(C)c1ccc2cc(C(=O)O)ccc2c1 (racemic) |  |
| 65.6% | inactive | 27 µM | 171% | 34.7 µM | Soluble | 175% | 38.4% | 22.4 µM | inactive | inactive | 136% | inactive | 7.5 µM | 105% | 61.9% | 161% | O=C(O)c1ccc2cc(CCCC3CCCC3)ccc2c1 |  |
|  |  |  | 21.7% |  | Soluble | 7.3% |  |  |  |  | 32.7% |  |  |  |  | 11.3% | O=C(O)c1cc2cc(/C=C/c3ccccc3)ccc2cc1O | IC50 [18]: 13.8 µM; Activity [19]: 86.3%; IC50 [20]: 7.5 µM; Activity [21]: 93.9%; Activity [22]: 93.6%; IC50 [23]: 8.6 µM; IC50 [24]: 17.8 µM; Activity [25]: 83.2% |
